Source: publication PMC4627693 (Chemistry & biology, 2014)
Where a SMILES comes first, the peptide text is derived from it. The star is where a group is joined. Biotin = O=C1N[C@H]2[C@H](CS[C@H]2CCCCC(=O)*)N1; AEEA = NCCOCCOCC(=O)O

How the values were obtained:
Format in all cases: binding
[1] = tested on: c-Src-imine (c-Src-1 complex); test: Thiol reaction with Src-imine
Outline: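 c-Src (4 μM) pre-labelled 15 min with dialdehyde crosslinker (20 μM) in 25 mM HEPES pH 6.5, not quenched. Imine adduct then treated with 2-methylbenzylmercaptan (50 μM–1 mM) or Cys peptide (25–400 μM). Products analysed by ESI LC-MS with deconvolution. Duplicate points, representative of three experiments, error shown as SEM.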

c-Src-acrylamide = c-Src-acrylamide (Gallus gallus, UniProt P00523); test: Thiol reaction with Src-acrylamide, LC-MS; conditions: 4 μM c-Src-acrylamide (crosslinker 2), 25 minutes, room temperature
Outline: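 Recombinant c-Src (4 μM final) was pre-labelled with 20 μM crosslinker in PBS pH 8 (0.025% DMSO final) for 15 min without quench. It was then reacted with 2-methylbenzylmercaptan (50 μM-1 mM) or Cys-containing peptide (25-400 μM) to give a dose-response. Products were read by LC-ESI-MS (C4 column, deconvoluted spectra). Data are duplicate points (SEM), from three separate experiments.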

c-Src [2] = conditions: peptide 74 μM, 4 μM c-Src, 20 μM crosslinker 2; three hour time course; LC-MS
Outline: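 c-Src (4 μM) in PBS pH 8 incubated with acrylate crosslinker (20 μM; DMSO 0.025% final) and biotinylated cysteine-containing quasi-substrate peptide (74 μM) over 3 h. Samples quenched with NaBH4 in cold MeOH and analysed by ESI LC-MS on a C4 column with deconvolution. Crosslinked product expressed as % of total c-Src.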

recombinant c-Src = conditions: crosslinker 2 (20 μM), HCT-15 lysate
Outline: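 HCT-15 lysate diluted in reaction buffer to 2 mg/mL (500 μL), with MgCl2 and 4 pmol recombinant c-Src added. Crosslinker (20 μM) added for 10 min at room temperature, then biotinylated Cys peptide (5–40 μM final) for 25 min. Urea lysis buffer added, then streptavidin-agarose capture for 1 h at room temperature with shaking. Beads washed in 4M urea and boiled in reducing Laemmli buffer. Anti-Src western blot read by infrared imaging, giving % of a total-c-Src standard. Duplicates; two experiments.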

c-Src [3] = conditions: no adenine mimetic; 20 μM crosslinker, 4 μM c-Src, 25 mM HEPES pH 6.5; NaBH4 quench; LC-MS

## Cc1ccccc1CS [2-methylbenzylmercaptan, reference compound]
[1]; at high concentrations (50 μM-1 mM range), 4 μM c-Src-imine, 25 minutes, room temperature, LC-MS
  product formation with c-Src-1 complex (Src-imine): significant product formation
c-Src-acrylamide
  crosslinked product formation with Src-acrylamide adduct: much less efficient

## CC[C@H](C)[C@H](NC(=O)COCCOCCNC(=O)COCCOCCNC(=O)CCCC[C@@H]1SC[C@@H]2NC(=O)N[C@@H]21)C(=O)N[C@@H](CS)C(=O)NCC(=O)N[C@@H](CCC(=O)O)C(=O)N[C@@H](Cc1ccccc1)C(=O)N[C@@H](CCCNC(=N)N)C(=O)N[C@@H](CCCNC(=N)N)C(=O)N[C@@H](CCCNC(=N)N)C(N)=O [Cys-Srctide] ({Biotin-AEEA-AEEA}-ICGEFRRR-NH2; C-terminus assumed)
[1]; dialdehyde-based crosslinker (earlier strategy), LC/MS
  overall yield of the reaction with dialdehyde crosslinker 1: below the limit of detection
[1]; peptide concentrations exceeding 200 μM, 4 μM c-Src-imine, room temperature, LC-MS
  crosslinked product formation with c-Src-1 complex: no product formation was detected
c-Src-acrylamide
  crosslinked product formation with Src-acrylamide adduct: significant crosslinked product
c-Src [2]
  crosslinked product formation over time course (in words): proceed to completion
Recombinant c-Src; 5 μM peptide, 25 minutes
  c-Src captured at lowest peptide concentration: roughly 1%

## O=Cc1ccsc1C=O [thiophene dialdehyde]
c-Src [3]
  product (adduct) formed with c-Src: almost undetectable

## Biotin-ZZRPRTSCF [Cys-Aktide]
c-Src [2]
  crosslinked product formation over time course (in words): reacted more slowly than Cys-Srctide, and did not reach completion
Recombinant c-Src; 5 μM peptide, 25 minutes
  c-Src captured at lowest peptide concentration (in words): not captured at a detectable level
Recombinant c-Src; 40 μM peptide
  percentage of c-Src recovered vs negative control: significantly above the negative control
Recombinant c-Src; 25 minutes
  yield of c-Src compared with Cys-Srctide: less than that of Cys-Srctide

## Biotin-ZZRRADDCDDDD [Cys-CK2tide]
c-Src [2]
  crosslinked product (percentage of total c-Src): less than 10%
